This note sets out measurements from ChEMBL document CHEMBL1145532, “Role of peptide hydrophobicity in the mechanism of action of alpha-helical antimicrobial peptides” (Antimicrob Agents Chemother, 2007).

Data set [1] is described as follows: Toxicity against human erythrocytes assessed as hemolysis after 18 hrs. Type of data set: cell-based. The following applies: erythrocyte. The procedure, abridged: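 Unlysed cells were removed by centrifugation (800 x g), and hemoglobin release was read at 570 nm. The MHC is the maximal concentration causing no hemolysis. Control was 1% erythrocytes without peptide.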

Data set [2] in a line: Toxicity against human erythrocytes assessed as increase in hemolytic activity after 18 hrs relative to V13KL peptide. Type of data set: cell-based. The note with it: erythrocyte.
Data set [3] has as its system Pseudomonas aeruginosa. Nature of the data set: Antimicrobial activity against Pseudomonas aeruginosa PAK. Type of data set: functional. The procedure, abridged: (§1)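 Microtiter broth dilution in brain heart infusion (BHI). Cells were grown overnight at 37°C in BHI broth and diluted in the same medium. Serial peptide dilutions were inoculated to a final 5 x 10^5 CFU/ml and incubated at 37°C for 24 h. The MIC is the lowest peptide concentration that inhibited growth.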

Data set [4] has as its system Pseudomonas aeruginosa. Put plainly: Antimicrobial activity against Pseudomonas aeruginosa M2. The data set is classed as functional. The procedure, abridged: as §1
Data set [5] can be described thus: Toxicity against human erythrocytes assessed as hemolysis at 500 ug/ml after 18 hrs. The note with it: erythrocyte.
Data set [6] deals with Pseudomonas aeruginosa. Put plainly: Antimicrobial activity against Pseudomonas aeruginosa WR5. The data set is classed as functional. The procedure, abridged:
as §1

The subject of data set [7] is Pseudomonas aeruginosa. Put plainly: Antimicrobial activity against Pseudomonas aeruginosa PAO1. Type of data set: functional. Summed up:
as §1

Data set [8] deals with Pseudomonas aeruginosa. Put plainly: Antimicrobial activity against Pseudomonas aeruginosa CP204. The data set is classed as functional. The procedure, abridged:
as §1

For data set [9], the system named is Pseudomonas aeruginosa. Nature of the data set: Antimicrobial activity against Pseudomonas aeruginosa PA14. Type of data set: functional. Summed up:
as §1

Values after ≈ are worked out from the molar mass of the structure shown. Some results are limits rather than exact numbers.

Turning to “Ac-KWKSFAKTFKSAKKTVLHTALKAISS-NH2 [listing 1 of 2 here]”, in [1], the “Maximal concentration causing no hemolysis (MHC)” value is 1000 µg/mL. Moreover, in data set [2], the Activity is 0.3.

On to `CC[C@H](C)[C@H](NC(=O)[C@H](C)NC(=O)[C@H](CCCCN)NC(=O)[C@H](CC(C)C)NC(=O)[C@H](C)NC(=O)[C@@H](NC(=O)[C@H](Cc1cnc[nH]1)NC(=O)[C@H](CC(C)C)NC(=O)[C@@H](NC(=O)[C@@H](NC(=O)[C@H](CCCCN)NC(=O)[C@H](CCCCN)NC(=O)[C@H](C)NC(=O)[C@H](CO)NC(=O)[C@H](CCCCN)NC(=O)[C@H](Cc1ccccc1)NC(=O)[C@@H](NC(=O)[C@H](CCCCN)NC(=O)[C@H](CC(C)C)NC(=O)[C@H](Cc1ccccc1)NC(=O)[C@H](CO)NC(=O)[C@H](CCCCN)NC(=O)[C@H](Cc1c[nH]c2ccccc12)NC(=O)[C@H](CCCCN)NC(C)=O)[C@@H](C)O)[C@@H](C)O)C(C)C)[C@@H](C)O)C(=O)N[C@@H](CO)C(=O)N[C@@H](CO)C(N)=O`, for which the MIC in the data set with Pseudomonas aeruginosa [3] was 125 µg/mL (≈ 41.8 µM); against Pseudomonas aeruginosa [4] it was 31.3 µg/mL (≈ 10.5 µM); against Pseudomonas aeruginosa [6] it was 250 µg/mL (≈ 83.6 µM); against Pseudomonas aeruginosa [7], 31.3 µg/mL (≈ 10.5 µM); with Pseudomonas aeruginosa [8] it was 7.8 µg/mL (≈ 2.61 µM); with Pseudomonas aeruginosa [9] it was 62.5 µg/mL (≈ 20.9 µM). Further, the Activity entry in [5] is “Non-toxic”; in [2], 1. In data set [1], the “Maximal concentration causing no hemolysis (MHC)” value was determined as 250 µg/mL.

Regarding `CC[C@H](C)[C@H](NC(=O)[C@H](C)NC(=O)[C@H](CCCCN)NC(=O)[C@H](CC(C)C)NC(=O)[C@H](C)NC(=O)[C@@H](NC(=O)[C@H](Cc1c[nH]cn1)NC(=O)[C@H](CC(C)C)NC(=O)[C@@H](NC(=O)[C@@H](NC(=O)[C@H](CCCCN)NC(=O)[C@H](CCCCN)NC(=O)[C@H](CC(C)C)NC(=O)[C@H](CO)NC(=O)[C@H](CCCCN)NC(=O)[C@H](Cc1ccccc1)NC(=O)[C@@H](NC(=O)[C@H](CCCCN)NC(=O)[C@H](CC(C)C)NC(=O)[C@H](Cc1ccccc1)NC(=O)[C@H](CO)NC(=O)[C@H](CCCCN)NC(=O)[C@H](Cc1c[nH]c2ccccc12)NC(=O)[C@H](CCCCN)NC(C)=O)[C@@H](C)O)[C@@H](C)O)C(C)C)[C@@H](C)O)C(=O)N[C@@H](CO)C(=O)N[C@@H](CO)C(N)=O`, the MIC with Pseudomonas aeruginosa [3] worked out at 31.3 µg/mL (≈ 10.3 µM); in the data set with Pseudomonas aeruginosa [4] it was 15.6 µg/mL (≈ 5.14 µM); with Pseudomonas aeruginosa [6] it was 62.5 µg/mL (≈ 20.6 µM); in the data set with Pseudomonas aeruginosa [7], 15.6 µg/mL (≈ 5.14 µM); against Pseudomonas aeruginosa [8], 15.6 µg/mL (≈ 5.14 µM); with Pseudomonas aeruginosa [9], 31.3 µg/mL (≈ 10.3 µM). In addition, the “Maximal concentration causing no hemolysis (MHC)” value in data set [1] turned out to be 31.3 µg/mL. For the same compound, the Activity in [2] was found to be 8.

As for `CC[C@H](C)[C@H](NC(=O)[C@H](CC(C)C)NC(=O)[C@H](CCCCN)NC(=O)[C@H](CC(C)C)NC(=O)[C@H](C)NC(=O)[C@@H](NC(=O)[C@H](Cc1c[nH]cn1)NC(=O)[C@H](CC(C)C)NC(=O)[C@@H](NC(=O)[C@@H](NC(=O)[C@H](CCCCN)NC(=O)[C@H](CCCCN)NC(=O)[C@H](CC(C)C)NC(=O)[C@H](CO)NC(=O)[C@H](CCCCN)NC(=O)[C@H](Cc1ccccc1)NC(=O)[C@@H](NC(=O)[C@H](CCCCN)NC(=O)[C@H](CC(C)C)NC(=O)[C@H](Cc1ccccc1)NC(=O)[C@H](CO)NC(=O)[C@H](CCCCN)NC(=O)[C@H](Cc1c[nH]c2ccccc12)NC(=O)[C@H](CCCCN)NC(C)=O)[C@@H](C)O)[C@@H](C)O)C(C)C)[C@@H](C)O)C(=O)N[C@@H](CO)C(=O)N[C@@H](CO)C(N)=O`, the MIC came to 15.6 µg/mL (≈ 5.07 µM) in the data set on Pseudomonas aeruginosa [3]; 31.3 µg/mL (≈ 10.2 µM) with Pseudomonas aeruginosa [4]; 250 µg/mL (≈ 81.3 µM) in the data set with Pseudomonas aeruginosa [6]; 15.6 µg/mL (≈ 5.07 µM) in the data set on Pseudomonas aeruginosa [7]; 7.8 µg/mL (≈ 2.54 µM) with Pseudomonas aeruginosa [8]; 62.5 µg/mL (≈ 20.3 µM) against Pseudomonas aeruginosa [9]. Moreover, the “Maximal concentration causing no hemolysis (MHC)” value in [1] turned out to be 15.6 µg/mL. Besides, the Activity in data set [2] is 16.

Regarding Ac-KWKSFAKTFKSAKKTVLHTAAKAISS-NH2, the MIC in the data set with Pseudomonas aeruginosa [3] was greater than 500 µg/mL; in the data set with Pseudomonas aeruginosa [4] it was greater than 500 µg/mL; with Pseudomonas aeruginosa [6] it was greater than 500 µg/mL; against Pseudomonas aeruginosa [7], 500 µg/mL; against Pseudomonas aeruginosa [8], greater than 500 µg/mL; with Pseudomonas aeruginosa [9], greater than 500 µg/mL. Also, the “Maximal concentration causing no hemolysis (MHC)” value in data set [1] worked out at 1000 µg/mL. Moreover, the Activity in data set [2] is 0.3.

Regarding “Ac-KWKSFLKTFKSAKKTVLHTALKLISS-NH2 [listing 1 of 2 here]”, the MIC with Pseudomonas aeruginosa [3] worked out at 62.5 µg/mL; in the data set with Pseudomonas aeruginosa [4] it was 31.3 µg/mL; against Pseudomonas aeruginosa [6], 62.5 µg/mL; with Pseudomonas aeruginosa [7], 31.3 µg/mL; in the data set on Pseudomonas aeruginosa [8], 15.6 µg/mL; against Pseudomonas aeruginosa [9], 31.3 µg/mL.

For “Ac-KWKSFAKTFKSAKKTVLHTALKAISS-NH2 [listing 2 of 2 here]”, the MIC in the data set on Pseudomonas aeruginosa [3] was 250 µg/mL; with Pseudomonas aeruginosa [4], 250 µg/mL; against Pseudomonas aeruginosa [6] it was 250 µg/mL; against Pseudomonas aeruginosa [7], 125 µg/mL; with Pseudomonas aeruginosa [8], 125 µg/mL; in the data set on Pseudomonas aeruginosa [9] it was 500 µg/mL.

For “Ac-KWKSFLKTFKSAKKTVLHTALKLISS-NH2 [listing 2 of 2 here]”, the “Maximal concentration causing no hemolysis (MHC)” value in data set [1] came to 62.5 µg/mL. For the same compound, the Activity in [2] amounted to 4.
